# Assay results pooled from the literature.
# Protocols differ between the studies behind these lines.
# DRD1: D(1A) dopamine receptor (DRD1, Homo sapiens, UniProt P21728)
# SLC6A4: Sodium-dependent serotonin transporter (SLC6A4, Homo sapiens, UniProt P31645)
# rep papain-like protease: Replicase polyprotein 1ab, papain-like protease (rep, Porcine epidemic diarrhea virus, UniProt P0C6Y4)
Structure (SMILES),target,assay,conditions,inhibition [%]
Cc1cc(O)c(-c2ccc([C@@H](C)CN(C)C)cc2)c2c1[nH]c(=O)c1sccc12,"Mitogen-activated protein kinase kinase kinase 6 (MAP3K6, Homo sapiens, UniProt O95382)","enzyme activity, inhibitor",0.1 µM,15.6
NC/C(=C\F)COc1cccc(Cn2c(=S)[nH]c(=O)c3[nH]cnc32)c1,DRD1,"ligand displacement, radioligand",10 µM,< 50
C#Cc1cc(-c2cc(Nc3nc(N[C@@H](C)c4ccc(F)cn4)ncc3Cl)n[nH]2)ccc1C=O,"Serine/threonine-protein kinase Nek2 (NEK2, Homo sapiens, UniProt P51955)","enzyme activity, inhibitor",0.2 µM,22.5
CCOC(=O)[C@@]12C[C@@H]1[C@@H](n1cnc3c(NC4CC4)nc(C#Cc4ccc(Cl)s4)nc31)[C@H](O)[C@@H]2O,SLC6A4,"ligand displacement, radioligand",10 µM,15
O=C(NCc1cc(O)c(O)c(Br)c1)c1cccc(CCl)c1,rep papain-like protease,"enzyme activity, inhibitor, FRET",10 µM,103
CCOC(=O)[C@@]12C[C@@H]1[C@@H](n1cnc3c(Nc4ccccc4)nc(I)nc31)[C@H](O)[C@@H]2O,SLC6A4,"ligand displacement, radioligand",10 µM,-12
O=C(NCc1cc(O)c(O)c(Br)c1)c1ccc2ccccc2n1,rep papain-like protease,"enzyme activity, inhibitor, FRET",10 µM,45.5
Cc1cc(F)cc2c(CCC(=O)N[C@@H]3C(=O)NC[C@H]3O)c(-c3ccc(F)cc3)[nH]c12,SLC6A4,cell-free assay,10 µM,8
COc1ccc(C(=O)NCc2cc(Br)c(OC)c(OC)c2)cc1,"Replicase polyprotein 1ab, main protease (rep, Porcine epidemic diarrhea virus, UniProt P0C6Y4)","enzyme activity, inhibitor, FRET",10 µM,83.7
CCOC(=O)[C@@]12C[C@@H]1[C@@H](n1cnc3c(NCCCCc4ccccc4)nc(C#Cc4ccc(Cl)s4)nc31)[C@H](O)[C@@H]2O,SLC6A4,"ligand displacement, radioligand",10 µM,16
Cn1c(C(=O)NCc2cc(O)c(O)c(Br)c2)cc2ccccc21,rep papain-like protease,"enzyme activity, inhibitor, FRET",10 µM,86.3
N#C[C@@]12C[C@@H]1[C@@H](n1cnc3c(Nc4ccccc4)nc(I)nc31)[C@H](O)[C@@H]2O,SLC6A4,"ligand displacement, radioligand",10 µM,3
CCN1/C(=C/C(C)=O)Sc2ccc(F)cc21,DRD1,"ligand displacement, radioligand",10 µM,7.04
CCOC(=O)[C@@]12C[C@@H]1[C@@H](n1cnc3c(NCc4cccc(Cl)c4)nc(I)nc31)[C@H](O)[C@@H]2O,SLC6A4,"ligand displacement, radioligand",10 µM,-5
COc1cc(CNC(=O)c2cccc(OC(C)=O)c2C)cc(Br)c1OC,rep papain-like protease,"enzyme activity, inhibitor, FRET",10 µM,14.1
